This is an account of results in publication PMC7078523 (Saudi Pharmaceutical Journal : SPJ, 2020).

Each structure is given as a SMILES string. ≈ marks a conversion by molar mass, not a printed value.

The nature of series [1]: Phase solubility study of GRI with β-CD, NS2 and NS3. Type of series: physicochemical. Conditions: distilled water.
The nature of series [2]: In-vitro release study. It is filed as physicochemical.
The nature of series [3]: In-vivo bioavailability. Further details: species or system rats. Conditions: male, albino, rat, plasma, po, 15 mg/kg. A digest of the protocol: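 Fasted male albino rats (300±25 g), 7 per group, single oral 15 mg/kg as 1 ml aqueous suspension by feeding tube with 10 ml water. Orbital sinus blood into heparin at 0–48 h; plasma stored at -80 °C. Acetonitrile protein precipitation, propranolol internal standard, LC-MS/MS over 10–6000 ng/mL. Non-compartmental parameters per rat; AUC0-48 by log-linear trapezoidal rule, kel from terminal slope, t1/2 = 0.693/kel.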

For series [4] the following is noted: cited from earlier work.

In general, solubility refers to how much of the substance goes into solution per volume. The term AUC(0-t) denotes the area under the concentration-time curve up to a stated or last time point. A low value points to low exposure. As usually defined, the Cmax is the peak of the concentration-time curve. The Tmax is the time from dosing to the highest level. A word on the half-life: it is the time needed for the level to fall by half in the phase considered. Take `COC1=CC(=O)C[C@@H](C)[C@]12Oc1c(Cl)c(OC)cc(OC)c1C2=O` [GRI, Griseofulvin]: the solubility in series [1] is about 35 µM (≈ 12.3 µg/mL). Moreover, the “GRI cumulative percent released/dissolved after 2 hrs” value in series [2] (0.1 N HCl (pH 1.2), 37 °C, 50 rpm) is on record as 21.81 ± 0.07%. Further, the “GRI cumulative percent released/dissolved after 7 h” value in series [2] (2 h 0.1 N HCl then 5 hrs phosphate buffer pH 7.4) worked out at 27.43 ± 0.32%. The “Dissolution efficiency (%D.E.)” value in series [2] (after 7 hrs) came out at 23.87%. Besides, the “Best fitted release kinetics model” value in series [2] (highest correlation coefficient (R^2)) was “Higuchi release kinetics model”. In series [3], the AUC(0-t) came out at 22500 ng·h/mL, the Cmax was 1810 ng/mL, the Tmax was found to be 2 h and the half-life was 20 h. The molecule further had a k el in series [3] of 1.03e-05 s⁻¹. The “Biopharmaceutics Classification System (BCS) class” value in series [4] (ref Amidon et al., 1995) was “class II”. The “log P (octanol/water)” value in series [4] (ref Arida et al., 2007) is 2.15.

Turning to `CCC(C)n1ncn(-c2ccc(N3CCN(c4ccc(OCC5COC(Cn6cncn6)(c6ccc(Cl)cc6Cl)O5)cc4)CC3)cc2)c1=O` (stereo not shown) [itraconazole], in series [4] (physiological pH, ref Swaminathan et al., 2007), the Aqueous solubility entry was “about 1 ng mL^−1”.
